Data published in ChEMBL document CHEMBL3351262, “Design and synthesis of new benzimidazole-carbazole conjugates for the stabilization of human telomeric DNA, telomerase inhibition, and their selective action on cancer cells” (J Med Chem, 2014).
Active and inactive are the calls of the source. The rule behind the calls is not given here.

What was measured:
[1] = Binding affinity to human Hum21 [5'-G3(T2AG3)3-3'] G-quadruplex DNA at 5 uM in 10 mM pH 7.4 Tris-Hcl buffer containing 0.1 mM EDTA and 0.1 M KCl by UV-Vis absorption sperctrometry
[2] = target: T1, Telomerase reverse transcriptase (Homo sapiens, UniProt O14746); experiment: Total inhibition of telomerase isolated form human A549 cells by TRAP-LIG assay
T1 sequence (O14746 whole entry): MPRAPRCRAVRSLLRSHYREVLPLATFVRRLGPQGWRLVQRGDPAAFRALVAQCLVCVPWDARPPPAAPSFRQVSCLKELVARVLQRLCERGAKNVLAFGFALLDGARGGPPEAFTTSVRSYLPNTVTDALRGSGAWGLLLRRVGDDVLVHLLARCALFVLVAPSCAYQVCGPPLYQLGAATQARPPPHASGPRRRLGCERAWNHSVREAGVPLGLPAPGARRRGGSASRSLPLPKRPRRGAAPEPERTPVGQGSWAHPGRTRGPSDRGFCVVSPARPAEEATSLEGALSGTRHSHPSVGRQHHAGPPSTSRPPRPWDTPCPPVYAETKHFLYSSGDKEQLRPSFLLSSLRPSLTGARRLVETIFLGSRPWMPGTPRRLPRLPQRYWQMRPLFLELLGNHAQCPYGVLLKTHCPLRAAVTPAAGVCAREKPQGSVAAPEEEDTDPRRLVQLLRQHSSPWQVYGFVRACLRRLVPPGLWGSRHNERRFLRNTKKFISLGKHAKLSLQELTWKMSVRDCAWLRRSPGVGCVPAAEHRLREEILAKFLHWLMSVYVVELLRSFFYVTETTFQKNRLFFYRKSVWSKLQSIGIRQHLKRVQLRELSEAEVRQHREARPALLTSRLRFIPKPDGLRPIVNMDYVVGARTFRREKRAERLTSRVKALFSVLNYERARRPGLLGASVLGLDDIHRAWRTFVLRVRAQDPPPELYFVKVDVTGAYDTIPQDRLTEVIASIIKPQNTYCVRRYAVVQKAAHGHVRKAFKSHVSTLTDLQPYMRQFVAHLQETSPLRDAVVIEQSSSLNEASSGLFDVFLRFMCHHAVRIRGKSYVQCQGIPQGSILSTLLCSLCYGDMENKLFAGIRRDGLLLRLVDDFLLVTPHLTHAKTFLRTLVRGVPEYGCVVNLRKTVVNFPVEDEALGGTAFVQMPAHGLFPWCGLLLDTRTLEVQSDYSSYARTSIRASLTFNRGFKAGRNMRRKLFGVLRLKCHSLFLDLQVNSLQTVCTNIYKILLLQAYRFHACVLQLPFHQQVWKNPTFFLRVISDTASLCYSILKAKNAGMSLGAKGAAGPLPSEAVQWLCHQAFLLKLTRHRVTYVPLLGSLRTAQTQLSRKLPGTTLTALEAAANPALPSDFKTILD

Calf thymus DNA [3] = experiment: Binding affinity to calf thymus DNA at 0.4 uM in 10 mM pH 7.4 Tris-Hcl buffer containing 0.1 mM EDTA and 40 mM NaCl by fluorescence spectroscopy; format: nucleic-acid assay; settings: Bos taurus
Summary of the method: (§1)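 CT DNA was in the same Tris/EDTA buffer with 40 mM NaCl. 0.4 μM ligand was titrated with preformed DNA, incubated 10 min at 20 °C, and excited at 300 or 330 nm. Kd and binding stoichiometry n came from the emission titration.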

[4] = target: T1, Telomerase reverse transcriptase; experiment: Inhibition of telomerase isolated form human A549 cells by TRAP-LIG assay
Calf thymus DNA [5] = experiment: Binding affinity to calf thymus DNA in 10 mM pH 7.4 Tris-Hcl buffer containing 0.1 mM EDTA and 40 mM NaCl by CD spectroscopy; settings: Bos taurus
[6] = Binding affinity to human Hum21 [5'-G3(T2AG3)3-3'] G-quadruplex DNA at 5 uM in 10 mM pH 7.4 Tris-Hcl buffer containing 0.1 mM EDTA and 0.1 M NaCl by UV-Vis absorption sperctrometry
[7] = Displacement of thiazole orange from human Hum21 [5'-G3(T2AG3)3-3'] G-quadruplex DNA in presence of 10 mM pH 7.4 Tris-Hcl buffer containing 0.1 mM EDTA and […] by fluorescent intercalator displacement assay
[8] = Displacement of thiazole orange from calf thymus double stranded DNA in presence of 10 mM pH 7.4 Tris-Hcl buffer containing 0.1 mM EDTA and […] by fluorescent intercalator displacement assay; set-up: species or system Bos taurus
[9] = Selectivity index, ratio of Kd for calf thymus DNA to Kd for human Hum21 [5'-G3(T2AG3)3-3'] G-quadruplex DNA
Summary of the method: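 Selectivity is the ratio of fluorescence-titration Kd for CT DNA (Tris-HCl pH 7.4, 40 mM NaCl, 0.1 mM EDTA) to Kd for preformed Hum21 G4 DNA (Tris-HCl pH 7.4, 0.1 M NaCl/KCl, 0.1 mM EDTA).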

[10] = Displacement of thiazole orange from telomeric duplex DNA (unknown origin) in presence of 10 mM pH 7.4 Tris-Hcl buffer containing 0.1 mM EDTA and […] by fluorescent intercalator displacement assay
HEK-293T [11] = experiment: Cytotoxicity against transformed HEK293T cells at 2 and 5 uM after 15 days by MTT assay; settings: Homo sapiens
HeLa [12] = experiment: Cytotoxicity against human HeLa cells at 2 and 5 uM after 15 days by MTT assay
Homo sapiens [13] = organism: Homo sapiens; experiment: Binding affinity to human Hum21 [5'-G3(T2AG3)3-3'] G-quadruplex DNA in 10 mM pH 7.4 Tris-Hcl buffer containing 0.1 mM EDTA and […] by CD spectroscopy
Homo sapiens [14] = organism: Homo sapiens; experiment: Binding affinity to human Hum21 [5'-G3(T2AG3)3-3'] G-quadruplex DNA assessed as change in melting temperature in 10 mM pH 7.4 Tris-Hcl buffer containing 0.1 mM EDTA and 0.1 mM NaCl […] (reference value: 7 to 10 degC)
[15] = Binding affinity to human Hum21 [5'-G3(T2AG3)3-3'] G-quadruplex DNA at 0.4 uM in 10 mM pH 7.4 Tris-Hcl buffer containing 0.1 mM EDTA and […] by fluorescence spectroscopy
Homo sapiens [16] = organism: Homo sapiens; experiment: Binding affinity to human Hum21 [5'-G3(T2AG3)3-3'] G-quadruplex DNA assessed as change in melting temperature in 10 mM pH 7.4 Tris-Hcl buffer containing 0.1 mM EDTA and […] measured after 12 hrs by UV-Vis absorption sperctrometry (reference value: 7 to 13 degC)
Calf thymus DNA [17] = experiment: Binding affinity to calf thymus DNA in 10 mM pH 7.4 Tris-Hcl buffer containing 0.1 mM EDTA and 40 mM NaCl by fluorescence spectroscopy; format: nucleic-acid assay, Bos taurus
Summary of the method: as §1

[18] = Binding affinity to human Hum21 [5'-G3(T2AG3)3-3'] G-quadruplex DNA at 0.4 uM in 10 mM pH 7.4 Tris-Hcl buffer containing 0.1 mM EDTA and 0.1 mM NaCl by fluorescence spectroscopy
HeLa [19] = experiment: Induction of apoptosis in human HeLa cells at 10 uM after 12 hrs by Annexin V and propidium iodide staining based FACS analysis; format: functional
Summary of the method: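 HeLa cells were seeded at 0.25 million per well, and after 24 h exposed to 10 μM ligand for 12 h. Cells were washed, trypsinized and resuspended in HEPES binding buffer (0.14 M NaCl, 2.5 mM CaCl2). They were stained with Annexin V-FITC and PI (final 1 μg/mL, 5 min), then analyzed by flow cytometry. Gated Annexin-only-positive cells were scored as apoptotic.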

HeLa [20] = experiment: Cytotoxicity against human HeLa cells at 0.5 to 8 uM after 72 hrs by MTT assay; format: functional, cell-based
Summary of the method: (§2)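 Cells were seeded at 15.0 × 10³/well and grown 72 h to >70% confluency. They were treated with ligand or 0.1% DMSO in 10% FBS for 72 h at 37 °C, 5% CO2, then given fresh DMEM/10% FBS. MTT (5 mg/mL stock) was added for 4 h, formazan dissolved in DMSO, and read at 595 nm. Viability was normalized to untreated cells after DMSO-blank subtraction. Doses were run in triplicate, with at least three independent experiments.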

[21] = Drug uptake in nucleus of human HeLa cells at 10 uM after 12 hrs by propidium iodide staining; format: ADME, cell-based
Summary of the method: (§3)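 Cells were grown on glass coverslips and treated with 10 μM ligand for 12 h. They were washed in DPBS, fixed in 4% paraformaldehyde for 10 min, and permeabilized with 0.1% Triton X-100 for 5 min. Nuclei were counterstained with propidium iodide. Blue ligand fluorescence and nuclear localization were imaged by confocal microscopy.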

HeLa [22] = experiment: Cytotoxicity against human HeLa cells after 72 hrs by MTT assay; format: functional, cell-based
Summary of the method: as §2

[23] = Drug uptake in cytoplasm of HFF cells at 10 uM after 12 hrs by confocal microscopy; format: ADME, cell-based; settings: human
Summary of the method: as §3

Homo sapiens [24] = organism: Homo sapiens; experiment: Induction of formation of human Hum21 [5'-G3(T2AG3)3-3'] G-quadruplex DNA at [compound]/[DNA] ratio of 5 in 10 mM pH 7.4 Tris-Hcl buffer containing 0.1 mM EDTA and […] by CD spectroscopy
Summary of the method: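 Hum21 was folded in the presence of ligand at the stated [L]:[DNA] ratio in 10 mM Tris-HCl pH 7.4, 0.1 mM EDTA, 0.1 M KCl or NaCl. Annealing was 95 °C for 5 min with slow cooling to 24 °C over 24 h. Topology was read from CD spectra recorded at 20 °C.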

A549 [25] = experiment: Cytotoxicity against human A549 cells at 0.5 to 8 uM after 72 hrs by MTT assay; format: functional, cell-based
Summary of the method: as §2

HEK-293T [26] = experiment: Cytotoxicity against transformed HEK293T cells at 0.5 to 8 uM after 72 hrs by MTT assay; format: functional, cell-based; settings: Homo sapiens
Summary of the method: as §2

Homo sapiens [27] = organism: Homo sapiens; experiment: Stabilization of 32P-ATP labeled human Hum21 [5'-G3(T2AG3)3-3'] G-quadruplex DNA assessed as protection against S1 nuclease-mediated degradation at 2.5 to 7.5 uM pre-incubated for 4 hrs before S1 nuclease addition by PAGE method
Summary of the method: (§4)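 5′-32P-labelled Hum21 was mixed with cold DNA and annealed in KCl; lanes were run in 50 mM KCl. G4 DNA was pre-incubated with ligand for 4 h. 2 μM DNA was digested with 20 U S1 nuclease for 2 min, quenched with acetate/CT DNA/EDTA stop buffer, and ethanol precipitated. Products ran on a 15% polyacrylamide urea sequencing gel beside an A+G ladder and were imaged by phosphorimager.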

HFF [28] = experiment: Cytotoxicity against HFF cells at 0.5 to 8 uM after 72 hrs by MTT assay; format: cell-based; settings: human
Summary of the method: as §2

HFF [29] = experiment: Induction of apoptosis in HFF cells assessed as nuclear fragmentation at 10 uM after 12 hrs by propidium iodide staining based FACS analysis; format: cell-based; settings: human
A549 [30] = experiment: Cytotoxicity against human A549 cells after 72 hrs by MTT assay; format: functional, cell-based; settings: A549, 72 h
Summary of the method: as §2

[31] = Drug uptake in nucleus of human HeLa cells at 10 uM after 12 hrs by confocal microscopy; format: ADME, cell-based
Summary of the method: as §3

HEK-293T [32] = experiment: Cytotoxicity against transformed HEK293T cells after 72 hrs by MTT assay; format: functional, cell-based; settings: Homo sapiens
Summary of the method: as §2

HeLa [33] = experiment: Induction of apoptosis in human HeLa cells assessed as nuclear fragmentation at 10 uM after 12 hrs by propidium iodide staining based FACS analysis; format: functional, cell-based
Homo sapiens [34] = organism: Homo sapiens; experiment: Stabilization of 32P-ATP labeled human Hum21 [5'-G3(T2AG3)3-3'] G-quadruplex DNA assessed as protection against S1 nuclease-mediated degradation at 2.5 to 5 uM pre-incubated for 4 hrs before S1 nuclease addition by PAGE method
Summary of the method: as §4

Row | Structure (SMILES) | Kd [1] [nM] | concentration giving total telomerase inhibition [2] [µM] | Activity (Calf thymus DNA [3]) | IC50 [4] [nM] | Activity (Calf thymus DNA [5]) | Kd [6] [nM] | DC50 [7] [nM] | DC50 [8] | Ratio [9] | DC50 [10] | inhibition (HEK-293T [11]) | inhibition (HeLa [12]) | Activity (Homo sapiens [13]) | ΔTm (Homo sapiens [14]) [°C] | Kd [15] [nM] | ΔTm (Homo sapiens [16]) [°C] | Kd (Calf thymus DNA [17]) [nM] | Kd [18] [nM] | Activity (HeLa [19]) [%] | Activity (HeLa [20]) | also measured
1 | CN1CCN(CCCCn2c3ccc(-c4nc5cc(-c6nc7cc(N8CCN(C)CC8)ccc7[nH]6)ccc5[nH]4)cc3c3cc(-c4nc5cc(-c6nc7cc(N8CCN(C)CC8)ccc7[nH]6)ccc5[nH]4)ccc32)CC1 | 230 | 3 | inactive | 1800 | Active | 380 | 1360 | Not Active | 234 | Not Active | Active | Active | Active | 10 | 150 | 10 | 89000 | 180 | – | – | –
2 | CN1CCN(CCCCn2c3ccc(-c4nc5cc(N6CCN(C)CC6)ccc5[nH]4)cc3c3cc(-c4nc5cc(N6CCN(C)CC6)ccc5[nH]4)ccc32)CC1 | 130 | 1 | inactive | 900 | inactive | 340 | 610 | Not Active | 576 | Not Active | Active | Active | Active | 12 | 100 | 16 | 196000 | 150 | 25 | Active | Drug uptake [21]: Active; IC50 (HeLa [22]): 8000 nM; Drug uptake [23]: Active; Activity (Homo sapiens [24]): inactive; Activity (A549 [25]): Active; Activity (HEK-293T [26]): Active; Activity (Homo sapiens [27]): Active; Activity (HFF [28]): Non-toxic; Activity (HFF [29]): Non-toxic; IC50 (A549 [30]): 8000 nM; Drug uptake [31]: Active; IC50 (HEK-293T [32]): 8000 nM; Activity (HeLa [33]): Active
3 | CN1CCN(CCCCn2c3ccc(-c4nc5cc(N6CCN(CCO)CC6)ccc5[nH]4)cc3c3cc(-c4nc5cc(N6CCN(CCO)CC6)ccc5[nH]4)ccc32)CC1 | 30 | 1 | inactive | 600 | inactive | 50 | 1120 | – | 500 | – | Active | Active | Active | 15 | 30 | 19 | 25000 | 80 | 55 | Active | Drug uptake [21]: Active; IC50 (HeLa [22]): 8000 nM; Drug uptake [23]: Active; Activity (Homo sapiens [24]): Active; Activity (A549 [25]): Active; Activity (HEK-293T [26]): Active; DC50 ([8]; read-out: DC50): 7710 nM; DC50 ([10]; read-out: DC50): > 8000 nM; Activity (HFF [28]): Non-toxic; Activity (HFF [29]): Non-toxic; IC50 (A549 [30]): 8000 nM; Drug uptake [31]: Active; IC50 (HEK-293T [32]): 8000 nM; Activity (HeLa [33]): Active; Activity (Homo sapiens [34]): Active
4 | CN1CCN(CCCCn2c3ccc(-c4nc5cc(N6CCOCC6)ccc5[nH]4)cc3c3cc(-c4nc5cc(N6CCOCC6)ccc5[nH]4)ccc32)CC1 | 330 | 3 | inactive | 1600 | inactive | 480 | 1010 | Not Active | 650 | Not Active | Active | Active | Active | 8 | – | 7 | 312000 | 190 | – | – | –
